Screens as filed in PubChem BioAssay.
Rin1-Abl PPI inh = inhibitors of human Rin1-Abl protein interaction; TR-FRET Rin1/Abl binding, biochemical; inhibition, % at 7.35 µM; actives 0.4% (n = 360,000); in the data active = inhibition above about 5%, passing the limit was not always enough
CAL PDZ FP-1 = blocks peptide binding to the human CAL PDZ domain. inhibition, % at 24.9 µM. AID 602252. actives 0.92% (n = 300,000). Q9HD26. purified CAL PDZ, TMR-peptide fluorescence polarization, 1 h;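 active = mean inhibition of at least 30% with at least half of replicates also reaching 30%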;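 note: 0% = DMSO neutral control and 100% = excess unlabeled competitor peptide PRC23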
CAL PDZ FP-2 = inhibitors of human CAL PDZ peptide binding | Q9HD26 | purified CAL PDZ, TMR-peptide fluorescence polarization, 1 h | inhibition, % at 20 µM | actives 0.02% (n = 330,000) | AID 504414;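 active = highest replicate inhibition of at least 40%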;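 note: plate controls were DMSO neutral control wells for no effect and unlabeled competitor peptide control wells for full effect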
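Control set: unlabelled peptide and DMSO controls / Material: purified CerCALP PDZ construct / Timing: 1 h incubation at room temperature before polarization reading / Doses: 20 µM, one dose / Detection: fluorescence polarization (mP)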
ERp5 block = inhibitors of human ERp5; AID 651711; ERp5 insulin aggregation, absorbance 650 nm, 90 min; inhibition, % at 9.99 µM; actives 0.05% (n = 350,000);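 active = mean replicate inhibition above about 25%, with every replicate also reaching it, limit read from the data, passing the limit was not always enough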
PDI turbidity = PDI (human) enzyme inhibition. PDI insulin aggregation turbidity, A650, 90 min. inhibition, % at 10 µM. actives 0.052% (n = 350,000);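 active = mean inhibition across replicates of 30% or more, whatever share of single replicates reach that level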
Target sequence (P07237 whole entry, looked up): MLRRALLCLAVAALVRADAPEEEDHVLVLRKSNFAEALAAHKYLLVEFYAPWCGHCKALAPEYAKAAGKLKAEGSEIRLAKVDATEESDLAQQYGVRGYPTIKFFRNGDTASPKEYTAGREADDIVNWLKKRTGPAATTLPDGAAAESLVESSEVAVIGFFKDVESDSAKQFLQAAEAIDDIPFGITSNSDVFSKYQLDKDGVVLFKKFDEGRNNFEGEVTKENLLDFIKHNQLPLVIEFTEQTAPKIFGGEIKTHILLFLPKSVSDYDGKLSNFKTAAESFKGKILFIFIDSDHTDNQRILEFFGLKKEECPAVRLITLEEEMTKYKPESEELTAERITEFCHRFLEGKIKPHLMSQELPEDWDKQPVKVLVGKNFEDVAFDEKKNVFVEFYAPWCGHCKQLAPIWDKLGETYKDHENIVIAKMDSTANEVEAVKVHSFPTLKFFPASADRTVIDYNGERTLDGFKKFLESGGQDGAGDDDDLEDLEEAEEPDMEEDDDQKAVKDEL
ERAP1 inh = ERAP1 (human) enzyme inhibition | Q9NZ08 | recombinant ERAP1, Leu-AMC fluorescence, 60 min | inhibition, % at 10.7 µM | actives 0.15% (n = 340,000);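 active = mean replicate inhibition of at least 30%, or all replicates individually reaching that 30% level; inactive = mean below 30% and not every replicate reaching it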;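 note: 0% = neutral control wells and 100% = L-leucinethiol positive control wells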
* = called active by the depositor; ! = a repeat was not active. A selection: hits, their analogues and other compounds. The true share with any hit is near 1.1%.

Results for O=C(CSc1nc2ncccc2[nH]1)NCc1ccco1 ?
Rin1-Abl PPI inh: 4; CAL PDZ FP-1: 59*; CAL PDZ FP-2: -1; ERp5 block: 3; PDI turbidity: -6; ERAP1 inh: -1

What do the screens show for `Cc1c(CCC(=O)N[C@@H](CC(C)C)C(=O)O)c(=O)oc2cc3oc4c(c3cc12)CCCC4`?
Rin1-Abl PPI inh: -2; CAL PDZ FP-1: -8; CAL PDZ FP-2: -5; ERp5 block: -1; PDI turbidity: 38*; ERAP1 inh: 2

Results for COc1cccc(NC(=O)CSc2nn3c(=O)c(C)nnc3s2)c1 ?
Rin1-Abl PPI inh: -2; CAL PDZ FP-1: -2; CAL PDZ FP-2: -2; ERp5 block: -11; PDI turbidity: 2; ERAP1 inh: -1

How did C[C@H]1CN([C@@H](C)CO)C(=O)c2cccc(NC(=O)C3CCOCC3)c2O[C@H]1CN(C)C(=O)Nc1ccc2c(c1)OCO2 do in these assays?
ERp5 block: -2; ERAP1 inh: -2

How did C[C@@H]1CN([C@H](C)CO)C(=O)c2cc(NC(=O)Nc3ccc(C(F)(F)F)cc3)ccc2O[C@H]1CN(C)Cc1ccc(Cl)c(Cl)c1 do in these assays?
Rin1-Abl PPI inh: -2; CAL PDZ FP-1: 37*; CAL PDZ FP-2: 0; ERp5 block: 2; PDI turbidity: 11; ERAP1 inh: -2

Results for CCC(C)NC(=O)C1CCN(c2nc(OC)nc(OC)n2)CC1 (centres undefined) ?
Rin1-Abl PPI inh: 4; CAL PDZ FP-1: -3; CAL PDZ FP-2: -1; PDI turbidity: 22

Results for Cc1ccccc1-c1ccc([C@@H]2[C@@H](CO)N3CCCCN(CC4CC4)C[C@H]23)cc1 ?
ERp5 block: -4; ERAP1 inh: -2

Results for CC1Cc2ccccc2N1S(=O)(=O)c1cccc(C(=O)NC2CC2)c1 (centres undefined) ?
Rin1-Abl PPI inh: 3; CAL PDZ FP-1: -3; CAL PDZ FP-2: -1; PDI turbidity: -3

How did C=CCn1c(CCc2ccccc2)nnc1SCC(N)=O do in these assays?
Rin1-Abl PPI inh: -2; CAL PDZ FP-1: 6; CAL PDZ FP-2: 0; ERp5 block: -1; PDI turbidity: 1; ERAP1 inh: 0

What do the screens show for `Nc1ncc(-c2ccc(F)cc2)nc1N1CCN(CCO)CC1`?
Rin1-Abl PPI inh: -6; ERp5 block: -4; PDI turbidity: 1; ERAP1 inh: 2

What do the screens show for `CCN1/C(=C/c2ccc3cc(C)ccc3[n+]2CC)Sc2cc(C)c(C)cc21`?
Rin1-Abl PPI inh: -5; CAL PDZ FP-1: 2; CAL PDZ FP-2: 13; ERp5 block: -1; PDI turbidity: -4; ERAP1 inh: 33*

How did CO[C@@H]1CN(C)C(=O)c2ccc(NC(=O)Nc3ccccc3)cc2OC[C@H](C)N(C(=O)Nc2c(C)noc2C)C[C@@H]1C do in these assays?
ERp5 block: 2; ERAP1 inh: 2

How did COc1ccc(-c2cn(CC[C@@H]3CC[C@H](NS(=O)(=O)c4ccccc4C)[C@H](CO)O3)nn2)cc1 do in these assays?
ERp5 block: 0; ERAP1 inh: -1

What do the screens show for `C[C@@H]1CN([C@H](C)CO)C(=O)c2cc(C#Cc3ccccc3F)cnc2O[C@H]1CN(C)C(=O)c1ccc2c(c1)OCO2`?
ERp5 block: -3; ERAP1 inh: -3

Results for O=C(COc1ccc(-n2cnnn2)cc1)NC(=O)NCc1ccccc1 ?
Rin1-Abl PPI inh: 1; CAL PDZ FP-1: 50*; CAL PDZ FP-2: -2; PDI turbidity: -2

How did COC(=O)C1C(O)=C(C=Nc2cccc3ccccc23)C(=O)CC1(C)C (centres undefined) do in these assays?
Rin1-Abl PPI inh: -2; CAL PDZ FP-1: 60*; CAL PDZ FP-2: -2; ERp5 block: -2; PDI turbidity: 14; ERAP1 inh: 3

Results for O=C(c1ccc2c(c1)OCO2)C1CCCN(Cc2cc(F)ccc2-n2cccn2)C1 (centres undefined) ?
Rin1-Abl PPI inh: -2; CAL PDZ FP-1: 57*; CAL PDZ FP-2: -1; ERp5 block: 4; PDI turbidity: 0; ERAP1 inh: -1

What do the screens show for `Cn1nc(C(=O)Oc2cc(=O)n(C)c3ccccc23)c2ccccc2c1=O`?
Rin1-Abl PPI inh: 2; CAL PDZ FP-1: 36*; CAL PDZ FP-2: 1; ERp5 block: 2; PDI turbidity: -2; ERAP1 inh: 2

What do the screens show for `CC1=NN(c2ccccc2)C(=O)/C1=C/c1ccc[nH]1`?
Rin1-Abl PPI inh: -3; CAL PDZ FP-1: -3; CAL PDZ FP-2: 0; PDI turbidity: 2

What do the screens show for `CCCn1ncc(CN2CCC(n3nccc3NC(=O)c3ccccc3OC)CC2)c1C`?
Rin1-Abl PPI inh: -1; CAL PDZ FP-1: -2; CAL PDZ FP-2: 0; ERp5 block: 1; PDI turbidity: 15; ERAP1 inh: 4

Results for CCn1c(SCC(=O)N2CCCC(C)C2)nc2c1c(=O)n(C)c(=O)n2C (centres undefined) ?
Rin1-Abl PPI inh: 1; CAL PDZ FP-1: active; CAL PDZ FP-2: -1; ERp5 block: -1; PDI turbidity: -16; ERAP1 inh: -7

Results for COC(=O)C[C@H]1C=C[C@@H](C(C(=O)OC)C(=O)OC)CN1C(C)=O ?
Rin1-Abl PPI inh: 3; CAL PDZ FP-1: 91*; CAL PDZ FP-2: -1; ERp5 block: 7; PDI turbidity: -3; ERAP1 inh: -1

What do the screens show for `CCCC(=O)N1CC2(CN(S(=O)(=O)CC)C2)c2c(n(C)c3cc(OC)ccc23)[C@H]1CO`?
ERp5 block: -1; ERAP1 inh: -2

Results for COc1ccc(CN2CCNC(=O)C2CC(=O)N(C)CCC2CCOCC2)cc1OC (centres undefined) ?
Rin1-Abl PPI inh: 0; CAL PDZ FP-1: 93*; CAL PDZ FP-2: 0; ERp5 block: 7; PDI turbidity: -7; ERAP1 inh: 2

What do the screens show for `COc1ccc(NS(=O)(=O)c2cc(NC(=O)c3cnccn3)ccc2N2CCCC2)cc1`?
Rin1-Abl PPI inh: -2; CAL PDZ FP-1: -3; CAL PDZ FP-2: -1; ERp5 block: 0; PDI turbidity: 5; ERAP1 inh: 3

Results for COc1cc(C=O)cc(OC)c1OS(=O)(=O)c1ccc(NC(C)=O)cc1 ?
Rin1-Abl PPI inh: -3; CAL PDZ FP-1: -2; CAL PDZ FP-2: -2; PDI turbidity: -5

How did Cc1ccc2nc(SCC(=O)NC3CCCc4ccccc43)[nH]c2c1 (centres undefined) do in these assays?
Rin1-Abl PPI inh: -1; CAL PDZ FP-1: 84*; CAL PDZ FP-2: -1; PDI turbidity: 0

What do the screens show for `NCCNC(=O)Cc1cccc(NC(=O)Cc2ccc(Nc3ncnc4c3ncn4[C@@H]3O[C@H](CO)[C@@H](O)[C@H]3O)cc2)c1`?
Rin1-Abl PPI inh: 17*; CAL PDZ FP-1: -4; CAL PDZ FP-2: 0; ERp5 block: -7; PDI turbidity: -5; ERAP1 inh: -3

Results for O=C(C1CCN(S(=O)(=O)c2cnc[nH]2)CC1)N1CCN(c2ccc([N+](=O)[O-])cc2)CC1 ?
Rin1-Abl PPI inh: -5; CAL PDZ FP-1: 49*; CAL PDZ FP-2: -1; ERp5 block: -5; PDI turbidity: -4; ERAP1 inh: 7

Results for OC[C@H]1O[C@@H](n2cnc3c(Nc4ccccc4)ncnc32)[C@H](O)[C@@H]1O ?
Rin1-Abl PPI inh: -1; CAL PDZ FP-1: -1; CAL PDZ FP-2: 0; ERp5 block: -3; PDI turbidity: -3; ERAP1 inh: 0
